Source: PubChem BioAssay
Hits are enriched below; roughly 2.5% of the tested compounds scored in any of these assays.
TRPC4 inh: TRPC4 (mouse) channel inhibition; Q9QUQ5; HEK293 TRPC4beta/mu-opioid, DAMGO-evoked Fluo4 calcium flux; active compounds read low; B-score at 10 µM; 0.39% of 300,000 active; AID 2247;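 active = B-score over 3 SD under the library average, no early fluorescence shift, positive overall ratio signal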
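System: stable TRPC4beta/mu-opioid receptor HEK293 cells; Dosing: single-point compound dosing; Measured by: Fluo4 Ca2+ flux fluorescence; Read-out basis: per-well B score of integrated baseline-normalized Fluo4 ratio.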
TRPC6 inh: inhibitors of mouse TRPC6 channel. AID 2553. Q61143. HEK293-TRPC6, membrane potential dye, ACh-evoked depolarization; active compounds read low. 1.1% of 310,000 active. B-score at 10 µM;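 active = B-score under library mean minus 3 SD, initial fluorescence not abnormally high, positive integrated signal ratio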;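 also: B-score derived from integrated fluorescence ratio over the kinetic read; more negative B-score means stronger inhibition of depolarization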
Target sequence (Q61143 whole entry, looked up): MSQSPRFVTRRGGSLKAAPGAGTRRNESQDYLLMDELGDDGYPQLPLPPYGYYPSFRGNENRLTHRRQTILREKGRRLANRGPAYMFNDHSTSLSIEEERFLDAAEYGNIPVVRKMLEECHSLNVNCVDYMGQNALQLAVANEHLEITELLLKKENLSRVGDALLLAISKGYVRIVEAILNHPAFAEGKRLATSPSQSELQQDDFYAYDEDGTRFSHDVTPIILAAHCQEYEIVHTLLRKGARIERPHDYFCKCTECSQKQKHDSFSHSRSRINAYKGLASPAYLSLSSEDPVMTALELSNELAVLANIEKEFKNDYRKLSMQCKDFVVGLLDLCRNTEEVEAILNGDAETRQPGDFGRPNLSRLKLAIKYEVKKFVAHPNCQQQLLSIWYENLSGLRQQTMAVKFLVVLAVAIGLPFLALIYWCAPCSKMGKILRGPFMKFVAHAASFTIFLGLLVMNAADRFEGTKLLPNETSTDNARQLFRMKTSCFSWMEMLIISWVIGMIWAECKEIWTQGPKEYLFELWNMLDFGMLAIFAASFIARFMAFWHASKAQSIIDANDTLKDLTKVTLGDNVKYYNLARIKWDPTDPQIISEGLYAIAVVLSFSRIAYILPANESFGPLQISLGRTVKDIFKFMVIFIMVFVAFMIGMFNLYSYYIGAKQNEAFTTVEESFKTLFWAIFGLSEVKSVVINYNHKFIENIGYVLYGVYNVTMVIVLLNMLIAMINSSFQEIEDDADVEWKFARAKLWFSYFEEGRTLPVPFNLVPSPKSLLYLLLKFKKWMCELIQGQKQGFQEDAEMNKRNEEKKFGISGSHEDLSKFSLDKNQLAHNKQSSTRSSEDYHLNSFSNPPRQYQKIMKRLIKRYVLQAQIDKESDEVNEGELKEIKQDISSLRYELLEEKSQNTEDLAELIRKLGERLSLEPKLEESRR
Platelet DG rel: platelet dense granule release activity | inhibition, %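 (compounds screened at 7.5 µM in platelet-rich plasma)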 | 0.22% of 300,000 active | AID 1663 | human platelet-rich plasma, SFLLRN dense granule ATP release, luminescence;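 active = mean replicate score, as percent of positive control, at or above 50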
TRPC6 activator: activates the mouse TRPC6 cation channel; HEK293-TRPC6 membrane potential dye fluorescence; active compounds read high; B-score at 10 µM; 0.13% of 310,000 active; AID 2550;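 active = B-score of the integrated fluorescence ratio above library mean plus 3 SD, and starting fluorescence ratio within library mean plus 5 SD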;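 also: higher score means more depolarization so channel activation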
TRPC4 PAM: allosterically enhances the mouse TRPC4 cation channel | B-score at 10 µM | Q9QUQ5 | AID 2227 | 0.42% of 310,000 active | HEK293 TRPC4beta/mu-opioid, DAMGO EC20, Fluo-4 Ca2+ flux; active compounds read high;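 active = B-score of calcium response area above 5 SD of library B-scores, with initial fluorescence ratio within 5 SD of library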
TRPC4 agonist: activators of mouse TRPC4 channel | HEK293 TRPC4beta/mu-opioid, Fluo4 calcium fluorescence; active compounds read high | B-score at 10 µM | 0.49% of 310,000 active;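 active = B-score above 5 SD of library B-scores, and initial fluorescence ratio not above library mean plus 5 SD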;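 also: positive B-score marks a calcium rise read as TRPC4 activation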
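Incubation: 45 min room-temperature Fluo4 loading, 110 s read / System: HEK293 cells stably co-expressing mouse TRPC4beta and mu-opioid receptor / Signal: Fluo4 fluorescence, kinetic / Control set: buffer (low) and maximal DAMGO (high) / Measure: integrated baseline-normalised fluorescence ratio, converted to per-well B score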
TRPC4 sel inh 2: second selectivity test of TRPC6 inhibitors: effect on mouse TRPC4; shares compounds with TRPC6 inh; HEK293 TRPC4/MOR, membrane potential dye fluorescence; channel activated by saturating DAMGO dose; inhibition, % at 10 µM; 42% of 920 active; AID 2776;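 active = compounds whose fluorescence signal differed from control wells by over 3 SD, either direction, in both duplicate plates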
TRPC4 spec: tests whether TRPC6 inhibitors also affect mouse TRPC4; HEK293 TRPC4/mu-opioid, membrane potential fluorescence; shares compounds with TRPC6 inh; 61% of 920 active; AID 2777; activity change, negative = inhibition, % at 10 µM;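 active = rise or fall in signal beyond 3 SD of buffer-only wells in both replicate plates, either sign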;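 also: integrated kinetic ratio of fluorescence range over baseline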
HEK293 MPD ctr 2-1: second counter-screen for TRPC6 inhibitors: parental HEK293 cells | shares compounds with TRPC6 inh | signal change vs control, % at 10 µM | AID 2779 | 31% of 920 active | parental HEK293 membrane potential dye fluorescence; maximal acetylcholine challenge after compound addition;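 active = membrane potential signal moving either way by over 3 SD of the maximum-effect control, in both duplicate plates, meaning non-specific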
HEK293 MPD ctr-1: counter-screen for TRPC6 inhibitors: effect in parental HEK293 cells; shares compounds with TRPC6 inh; parental HEK293 membrane potential dye fluorescence; membrane potential signal change, % at 10 µM; 60% of 920 active;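 active = membrane potential signal shifting up or down by more than 3 SD of buffer-only wells, on both duplicate plates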
HEK293 MPD ctr-2: parental HEK293 nonspecific activity of TRPC6 modulators. shares compounds with TRPC6 inh. membrane potential dye fluorescence. membrane potential signal change, % at 10 µM. 51% of 2,400 active;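 active = membrane potential signal moves up or down beyond 5 SD from buffer-only wells, on both duplicate plates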
HEK293 MPD ctr 2-2: second counter-screen for TRPC6 modulators: effect in parental HEK293 cells; AID 488926; shares compounds with TRPC6 inh; 14% of 2,400 active; inhibition, % at 10 µM; membrane potential dye fluorescence; after compound, maximal acetylcholine stimulation;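 active = membrane potential signal drops by more than 5 SD from the mean control signal, in both duplicate plates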
TRPC4 ctr mod: mouse TRPC4 off-target activity of TRPC6 modulators; shares compounds with TRPC6 inh; HEK293 TRPC4/mu-opioid, membrane potential fluorescence; percent change from control (negative = decrease, positive = increase), % at 10 µM; 69% of 2,400 active; AID 488927;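 active = membrane potential signal moved up or down beyond 5 SD of buffer control wells, in both duplicate plates, actives on both sides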
TRPC4/MOR inh 2: mouse TRPC4 off-target activity of TRPC6 modulators, second screen; shares compounds with TRPC6 inh; HEK293 TRPC4/mu-opioid, membrane potential dye fluorescence; stimulated with maximal-effect DAMGO; inhibition, % at 10 µM; 55% of 2,400 active; AID 488928;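 active = drop in membrane potential signal beyond 5 SD of the control wells in both duplicate plates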;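 also: TRPC4 counter screen for TRPC6 hits run under conditions tuned for TRPC6 not TRPC4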
TRPC6 inh conf: mouse TRPC6 inhibitor confirmation; shares compounds with TRPC6 inh; HEK293-TRPC6, membrane potential dye, ACh-evoked depolarization; 43% of 3,300 active; AID 488960; inhibition, % at 10 µM;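 active = fluorescence ratio falls more than 5 SD below the full-stimulation control mean, in both duplicate runs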;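 also: integrated fluorescence ratio of peak minus minimum over baseline after agonist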
TRPC6 act conf: mouse TRPC6 activator confirmation; activation, % at 10 µM; 11% of 2,800 active; HEK293-TRPC6 membrane potential dye fluorescence, FDSS; shares compounds with TRPC6 inh;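 active = ratio signal rise beyond 5 SD above unstimulated control wells' mean, seen in both duplicate runs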
Of the large screens only hits and unclear results are named; the others gave an inactive call (follow-up assays come after a bar, where shown).

CN1CCN(c2nc3c(c(=O)[nH]c(=O)n3C)n2CCSc2nnnn2-c2ccccc2)CC1	TRPC6 inh -8.5 | HEK293 MPD ctr-2 -236% | HEK293 MPD ctr 2-2 inactive | TRPC4 ctr mod -27% | TRPC4/MOR inh 2 62% | TRPC6 inh conf 60% | TRPC6 act conf inactive
O=C(C[n+]1ccc(Cc2ccccc2)cc1)Nc1ccc([N+](=O)[O-])cc1Cl	TRPC6 inh -7.59 | TRPC4 sel inh 2 inactive | TRPC4 spec -26.8% | HEK293 MPD ctr 2-1 inactive | HEK293 MPD ctr-1 -333.5% | TRPC6 inh conf inactive | TRPC6 act conf inactive
Cc1cc2nc3s/c(=C/c4ccc(-c5ccccc5C(=O)O)o4)c(=O)n3c2cc1C	TRPC6 activator 55.9, TRPC4 PAM 12, TRPC4 agonist 143 | HEK293 MPD ctr-2 active | HEK293 MPD ctr 2-2 inactive | TRPC4 ctr mod 395.0% | TRPC4/MOR inh 2 inactive | TRPC6 inh conf inactive | TRPC6 act conf 720.5%
O=C(Nc1cc(-c2ccccc2)[nH]n1)c1ccc(Cl)cc1	none
CC(=O)NCC1CCN(C(=O)C2CCC(=O)N(CCc3cccc(F)c3)C2)CC1 (stereo unspecified)	none
CCC(OCC(O)CN1CCN(CCN2C(=O)c3cccc4cccc(c34)C2=O)CC1)c1ccccc1 (stereo unspecified)	TRPC6 inh -6.1 | HEK293 MPD ctr-2 -90% | HEK293 MPD ctr 2-2 inactive | TRPC4 ctr mod -29% | TRPC4/MOR inh 2 77% | TRPC6 inh conf 60% | TRPC6 act conf inactive
CCC(C)(C)n1nnnc1C(c1cc2cc3c(cc2[nH]c1=O)OCO3)N1CCCCC1 (stereo unspecified)	TRPC6 inh -5.9 | HEK293 MPD ctr-2 inactive | HEK293 MPD ctr 2-2 inactive | TRPC4 ctr mod inactive | TRPC4/MOR inh 2 inactive | TRPC6 inh conf inactive
Cn1c(SCc2c(Cl)cccc2Cl)nnc1-c1cccs1	TRPC6 inh -6.6 | HEK293 MPD ctr-2 274% | HEK293 MPD ctr 2-2 inactive | TRPC4 ctr mod 56% | TRPC4/MOR inh 2 inactive | TRPC6 inh conf inactive
CCOC(=O)c1c(C)n(C)c2ccc(O)c(CN(CC)CC)c12	TRPC6 inh -6.45 | HEK293 MPD ctr-2 -112.0% | HEK293 MPD ctr 2-2 inactive | TRPC4 ctr mod -14.0% | TRPC4/MOR inh 2 52.5% | TRPC6 inh conf 54.0% | TRPC6 act conf inactive
CCCCCCCCCCOC(=O)C[N+](C)(C)C/C=C(/C)Cl	TRPC6 inh -5.31 | HEK293 MPD ctr-2 134.0% | HEK293 MPD ctr 2-2 inactive | TRPC4 ctr mod 29.5% | TRPC4/MOR inh 2 41.5% | TRPC6 inh conf 63.5%
CCOc1c(Cl)cc(CNC(C)(C)CC(C)(C)C)cc1OC	TRPC6 inh -5.14 | HEK293 MPD ctr-2 175.5% | HEK293 MPD ctr 2-2 85.5% | TRPC4 ctr mod 36.5% | TRPC4/MOR inh 2 75.0% | TRPC6 inh conf 63.0%
Cc1occc1C(=O)N/N=C/C(Br)=C/c1ccccc1	none
CN(C)CCCN(C(=O)c1ccc(Br)s1)c1nc2cc3c(cc2s1)OCCO3	TRPC6 inh -6.4, TRPC4 agonist 63 | HEK293 MPD ctr-2 inactive | HEK293 MPD ctr 2-2 inactive | TRPC4 ctr mod -14% | TRPC4/MOR inh 2 82% | TRPC6 inh conf 60% | TRPC6 act conf inactive
CN(C)CCSc1nc(N)c2c3c(sc2n1)CN(C)CC3	TRPC6 inh -8.56 | HEK293 MPD ctr-2 -209.5% | HEK293 MPD ctr 2-2 inactive | TRPC4 ctr mod -39.0% | TRPC4/MOR inh 2 46.5% | TRPC6 inh conf 55.0% | TRPC6 act conf inactive
O=C(NCC1CCN(Cc2ccc(Cl)cc2)CC1)C1CCCN(c2ncnc3c2nc2n3CCCCC2)C1 (stereo unspecified)	none
Clc1ccc(SCCCCN2CCNCC2)cc1	TRPC6 inh -7.55, TRPC4 PAM 14 | TRPC4 sel inh 2 67.0% | TRPC4 spec inactive | HEK293 MPD ctr 2-1 inactive | HEK293 MPD ctr-1 2.5% | TRPC6 inh conf inactive | TRPC6 act conf inactive
Cc1ccc(S(=O)(=O)NNC(=O)Nc2cccc(C)c2C)c(C)c1	none
Cc1c(C)c2ccc(OCC(=O)N(C)C)c(C)c2oc1=O	none
NS(=O)(=O)c1ccc(NC(=O)c2ccc(F)cc2F)c(NC(=O)c2ccc(F)cc2F)c1	none
COc1ccc(-c2noc(CNC(=O)CCN3C(=O)[C@H]4CC=CC[C@H]4C3=O)n2)cc1	none
CCCCCCCCCCCCOC(=O)C[N+](C)(C)C	TRPC4 inh -6, TRPC6 inh -6.93 | TRPC4 sel inh 2 inactive | TRPC4 spec 0.8% | HEK293 MPD ctr 2-1 323.5% | HEK293 MPD ctr-1 inactive | TRPC6 inh conf 56.0% | TRPC6 act conf inactive
COc1ccc(Br)cc1S(=O)(=O)Nc1ncccc1C	none
O=C(Nc1ccc(OCc2ccccc2)cc1)c1ccccc1	none
CCc1ccc(NC(=O)C/C(C)=N/NC(=O)COc2ccc(C)cc2Br)cc1	none
N=c1c2c(n(Cc3ccc(F)cc3)c3c1CCC3)CCC2	TRPC6 inh -5.8 | HEK293 MPD ctr-2 -192% | HEK293 MPD ctr 2-2 inactive | TRPC4 ctr mod -32% | TRPC4/MOR inh 2 62% | TRPC6 inh conf inactive | TRPC6 act conf inactive
COc1ccc(-c2nc(CS(=O)CC(=O)NCCCN3CCCC(C)C3)c(C)o2)cc1OC (stereo unspecified)	none
Cc1nc(C(F)(F)F)ccc1C(=O)N1CCCCC1	none
